According to ChEMBL document CHEMBL1629563, “Pharmacokinetic and safety evaluation of BILR 355, a second-generation nonnucleoside reverse transcriptase inhibitor, in healthy volunteers” (Antimicrob Agents Chemother, 2008):

Columns and labels:
[1] = test system: Homo sapiens; test: Toxicity in healthy human assessed as occurrence of migraine at 5 mg, po administered as single dose relative to control; assay type: organism-based; conditions: in vivo
[2] = test system: Homo sapiens; test: Toxicity in healthy human assessed as occurrence of palpitations at 1 mg, po administered as single dose relative to control; assay type: organism-based; conditions: in vivo
[3] = test system: Homo sapiens; test: Toxicity in healthy human assessed as occurrence of palpitations at 12.5 mg, po administered as single dose relative to control; assay type: organism-based; conditions: in vivo
[4] = test system: Homo sapiens; test: Toxicity in healthy human assessed as occurrence of palpitations at 75 mg, po administered as single dose relative to control; assay type: organism-based; conditions: in vivo
[5] = test system: Homo sapiens; test: Toxicity in healthy human assessed as occurrence of herpes simplex at 100 mg, po administered as single dose relative to control; assay type: organism-based; conditions: in vivo
[6] = test system: Homo sapiens; test: Toxicity in healthy human assessed as occurrence of frequent bowel movements at 25 mg, po administered as single dose relative to control; assay type: organism-based; conditions: in vivo
[7] = Half life in high fat fed healthy human at 50 mg, po administered as single dose coadministered with 100 mg of ritonavir; assay type: ADME, organism-based; conditions: in vivo
[8] = Apparent oral clearance in high fat fed healthy human at 50 mg, po administered as single dose coadministered with 100 mg of ritonavir; assay type: ADME, organism-based; conditions: in vivo
Outline: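 Fed cohort of 6 healthy men given an FDA-type high-fat breakfast (about 150, 250 and 500 to 600 cal from protein, carbohydrate and fat) 30 min before dosing. Ritonavir 100 mg given 10 h earlier and again with the single oral dose in PEG solution. Plasma sampled to 144 h, LC-MS/MS, noncompartmental analysis.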

[9] = Mean residence time in healthy human at 62.5 mg, po administered as single dose coadministered with 100 mg of ritonavir; assay type: ADME, organism-based; conditions: in vivo
[10] = Apparent volume of distribution in terminal phase in healthy human at 62.5 mg, po administered as single dose coadministered with 100 mg of ritonavir; assay type: ADME, organism-based; conditions: in vivo, read-out: Vz/F
Outline: (§1)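 Healthy male volunteers, fasted overnight, got one oral dose of BILR 355 in PEG solution with 200 ml water. Ritonavir 100 mg was given 10 h before and again with the dose. Plasma was sampled (EDTA) from predose to 144 h and assayed by validated LC-MS/MS. Cmax and Vz/F came from noncompartmental analysis. Vss/F = CL/F·(MRTp.o. − 1/Ka), with Ka from compartmental modelling.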

[11] = Apparent volume of distribution at steady state in healthy human at 62.5 mg, po administered as single dose coadministered with 100 mg of ritonavir; assay type: ADME, organism-based; conditions: in vivo, read-out: Vss/F; outline: as §1
[12] = Renal clearance in healthy human at 37.5 mg, po administered as single dose coadministered with 100 mg of ritonavir by high-pressure liquid chromatography-tandem mass spectrometry/mass spectrometry method; assay type: ADME, organism-based, Kidney; conditions: in vivo, read-out: CL_renal (converted)
[13] = Drug excretion in healthy human urine assessed as unchanged drug at 5 mg, po administered as single dose coadministered with 100 mg of ritonavir by high-pressure liquid chromatography-tandem mass spectrometry/mass spectrometry method; assay type: ADME, organism-based; conditions: read-out: Drug uptake
Outline: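 Ritonavir 100 mg was given 10 h before and with one oral dose of BILR 355 in PEG solution. Urine was collected by weight as predose blank, then 0-6, 6-24 and 24-72 h, stored at −20°C and assayed by LC-MS/MS. fe = unchanged drug excreted (Ae) as a percentage of dose. Line 50: high-fat breakfast 30 min before dosing.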

[14] = test system: Homo sapiens; test: Ratio of AUC (0 to infinity) in human at 50 mg, po in presence of 100 mg of ritonavir to AUC (0 to infinity) in human at 50 mg, po; assay type: ADME, organism-based; conditions: in vivo
[15] = test system: Homo sapiens; test: Toxicity in healthy human assessed as occurrence of aphthous stomatitis at 75 mg, po administered as single dose coadministered with 100 mg of ritonavir; assay type: organism-based; conditions: in vivo
[16] = test system: Homo sapiens; test: Toxicity in healthy human assessed as occurrence of aphthous stomatitis at 100 mg, po administered as single dose; assay type: organism-based; conditions: in vivo
[17] = test system: Homo sapiens; test: Toxicity in healthy human assessed as occurrence of diarrhea at 12.5 mg, po administered as single dose coadministered with 100 mg of ritonavir; assay type: organism-based; conditions: in vivo
[18] = test system: Homo sapiens; test: Toxicity in healthy human assessed as occurrence of diarrhea at 87.5 mg, po administered as single dose coadministered with 100 mg of ritonavir; assay type: organism-based; conditions: in vivo
[19] = test system: Homo sapiens; test: Toxicity in healthy human assessed as occurrence of maculopapular rash at 37.5 mg, po administered as single dose coadministered with 100 mg of ritonavir; assay type: organism-based; conditions: in vivo
[20] = AUC (0 to last) in healthy human at 25 mg, po administered as single dose; assay type: ADME, organism-based; parameters: dose 25 mg, route oral, time 0 - last; conditions: plasma
Outline: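 Healthy male volunteers, six active plus two placebo per dose group, single oral dose in PEG solution with 200 ml water after overnight fast; breakfast 60 to 90 min post-dose. EDTA plasma sampled predose to 144 h. Assayed by validated LC-MS/MS after protein precipitation. Noncompartmental analysis, AUC by linear up/log down trapezoidal rule; Vss = CL/F·(MRTp.o. − 1/Ka).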

[21] = Apparent volume of distribution in terminal phase in healthy human at 25 mg, po administered as single dose; assay type: ADME, organism-based; conditions: in vivo, read-out: Vz/F
Outline: (§2)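 Single fasting oral dose of BILR 355 in PEG solution with 200 ml tap water, given to healthy males. Standard breakfast came 60-90 min after the dose. EDTA plasma was sampled predose to 144 h, stored below −18°C and assayed by LC-MS/MS after protein precipitation. Noncompartmental analysis gave Vz/F. Vss/F = CL/F·(MRTp.o. − 1/Ka), with Ka from compartmental modelling.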

[22] = Apparent volume of distribution at steady state in healthy human at 75 mg, po administered as single dose; assay type: ADME, organism-based; conditions: in vivo, read-out: Vss/F; outline: as §2
[23] = Renal clearance in healthy human at 12.5 mg, po administered as single dose by high-pressure liquid chromatography-tandem mass spectrometry/mass spectrometry method; assay type: ADME, organism-based, Kidney; conditions: in vivo, read-out: CL_renal (converted)
[24] = AUC (0 to infinity) in healthy human at 25 mg, po administered as single dose coadministered with 100 mg of ritonavir; assay type: ADME, organism-based; parameters: dose 25 mg, route oral, time infinity; conditions: plasma
Outline: (§3)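 Healthy male volunteers, fasted. Ritonavir 100 mg given 10 h before and again together with single oral BILR 355 in PEG solution. EDTA plasma sampled predose to 144 h. LC-MS/MS assay after protein precipitation. Noncompartmental analysis, AUC by linear up/log down trapezoidal rule; Vss = CL/F·(MRTp.o. − 1/Ka).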

[25] = AUC (0 to last) in healthy human at 5 mg, po administered as single dose coadministered with 100 mg of ritonavir; assay type: ADME, organism-based; parameters: dose 5 mg, time 0 - last, route oral; conditions: plasma; outline: as §3
[26] = AUC (0 to last) in healthy human at 87.5 mg, po administered as single dose coadministered with 100 mg of ritonavir; assay type: ADME, organism-based; parameters: dose 87.5 mg, route oral, time 0 - last; conditions: plasma; outline: as §3
[27] = Cmax in healthy human at 75 mg, po administered as single dose coadministered with 100 mg of ritonavir by high-pressure liquid chromatography-tandem mass spectrometry/mass spectrometry method; assay type: ADME, organism-based; parameters: dose 75 mg, route oral; conditions: in vivo; outline: as §1
[28] = Tmax in healthy human at 62.5 mg, po administered as single dose coadministered with 100 mg of ritonavir; assay type: ADME, organism-based; conditions: in vivo
[29] = Tmax in healthy human at 75 mg, po administered as single dose coadministered with 100 mg of ritonavir; assay type: ADME, organism-based; conditions: in vivo
[30] = Tmax in high fat fed healthy human at 50 mg, po administered as single dose coadministered with 100 mg of ritonavir; assay type: ADME, organism-based; conditions: in vivo

Compound: CCN1c2ncc(CCOc3cc[n+]([O-])c4ccccc34)cc2C(=O)N(C)c2cccnc21 [BILR 355]
- Activity [1]: 0%
- Activity [2]: 0%
- Activity [3]: 0%
- Activity [4]: 16.7%
- Activity [5]: 0%
- Activity [6]: 0%
- half-life [7]: 660 min
- CL/F [8]: 104 mL/min
- MRT [9]: 14 h
- Vd/F [10]: 118 L
- Vd/F [11]: 113 L
- CL renal [12]: 4.92 mL/min
- dose excreted [13]: 4.78%
- Ratio [14]: 15.5
- Activity [15]: 0%
- Activity [16]: 0%
- Activity [17]: 0%
- Activity [18]: 16.7%
- Activity [19]: 16.7%
- AUC(0-t) [20]: 128 ng·h/mL
- Vd/F [21]: 1040 L
- Vd/F [22]: 608 L
- CL renal [23]: 6.85 mL/min
- AUC(0-inf) [24]: 4340 ng·h/mL
- AUC(0-t) [25]: 615 ng·h/mL
- AUC(0-t) [26]: 11700 ng·h/mL
- Cmax [27]: 812 ng/mL
- Tmax [28]: 42 min
- Tmax [29]: 1.63 h
- Tmax [30]: 6 h
